Rows were chosen to be rich in hits. Some 2.6% of all compounds tested hit in one or more screens of this group.
Lipid droplet: modulators of hepatic lipid droplet formation | inhibition, % at 6.5 µM | AID 1656 | 240,000 tested, 0.4% active | AML12 mouse hepatocytes, oleate lipid droplets, BODIPY imaging;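 active = lipid droplet intensity inhibited by at least 50%, with more than 500 cells counted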
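Assay system: AML12 hepatocytes (mouse) / Also added: 100 µM oleic acid challenge / Times: overnight treatment with compound plus oleate / Detection: high-content imaging of BODIPY-stained droplets and DAPI nuclei / Evaluation: % inhibition of lipid droplet signal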
MEKK3 PB1 HTS: MEKK3-MEK5 PB1 interaction, increase or decrease; bead-based flow cytometry, Alexa488-MEK5 binding to MEKK3; actives lie on both sides; 0 = blocked by unlabeled MEK5, 100 = vehicle; binding response (% of control), % at 10 µM; 290,000 tested, 1.4% active;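 active = binding response more than 3 SD above or below the average of its plate-row segment, actives on both sides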;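 note: Alexa488 bead fluorescence after subtracting the streptavidin-only scavenger bead signal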
Target sequence (Q99759 whole entry, looked up): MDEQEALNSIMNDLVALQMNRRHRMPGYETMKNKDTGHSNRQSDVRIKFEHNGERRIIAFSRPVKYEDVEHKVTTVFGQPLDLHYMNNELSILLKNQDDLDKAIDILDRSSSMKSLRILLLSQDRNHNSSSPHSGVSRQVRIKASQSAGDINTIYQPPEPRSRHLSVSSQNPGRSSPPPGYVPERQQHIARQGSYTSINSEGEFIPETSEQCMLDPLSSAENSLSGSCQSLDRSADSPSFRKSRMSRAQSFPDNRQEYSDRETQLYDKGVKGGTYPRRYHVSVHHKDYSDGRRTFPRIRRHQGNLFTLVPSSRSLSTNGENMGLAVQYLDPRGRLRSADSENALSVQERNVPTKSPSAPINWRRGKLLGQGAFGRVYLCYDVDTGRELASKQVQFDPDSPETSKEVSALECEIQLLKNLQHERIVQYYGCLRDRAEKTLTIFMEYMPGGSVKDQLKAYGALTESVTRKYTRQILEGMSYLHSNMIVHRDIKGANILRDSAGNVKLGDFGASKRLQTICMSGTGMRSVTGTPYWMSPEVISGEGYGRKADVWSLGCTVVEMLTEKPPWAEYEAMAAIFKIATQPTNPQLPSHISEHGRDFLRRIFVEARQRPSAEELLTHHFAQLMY
MEKK2wt PB1 HTS: raises or lowers MEK5 binding to wildtype human MEKK2 PB1 domain; Q9Y2U5; AID 1531; bead flow cytometry, Alexa488-MEK5 binding to MEKK2 WT; actives lie on both sides; 290,000 tested, 1.1% active; binding response (% of control), % at 10 µM; in the data active = binding response below about 67% or above about 130%
MEKK2 mut-MEK5: signal of MEK5 binding to mutant human MEKK2 PB1 domain. percent response, % at 10 µM. 290,000 tested, 0.35% active. bead flow cytometry, Alexa488-MEK5 binding to MEKK2 mutant. AID 1530; in the data active = percent response above about 24%, passing the limit was not always enough
MEKK2wt confirm: raises or lowers MEK5 binding to wildtype human MEKK2, retest; bead flow cytometry, Alexa488-MEK5 binding to MEKK2 WT; actives lie on both sides; AID 1892; 5,900 tested, 2.4% active; binding response (% of control), % at 10 µM; shares compounds with MEKK3 PB1 HTS; in the data active = binding response below about 16% or above about 210%; inactive = in between
MEKK2mut confirm: signal of MEK5 binding to mutant human MEKK2, retest; percent response, % at 10 µM; bead flow cytometry, Alexa488-MEK5 binding to MEKK2 mutant; 5,900 tested, 2% active; shares compounds with MEKK3 PB1 HTS; in the data active = percent response mostly above about 71%, no sharp cut-off; inactive = mostly below about 38%;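 note: higher means compound restores mutant binding toward wildtype level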
MEKK3 confirm: MEKK3-MEK5 PB1 inhibition, single concentration confirmation. 5,900 tested, 1.8% active. bead flow cytometry, Alexa488-MEK5 binding to MEKK3; stronger effect = lower value. binding response (% of control), % at 10 µM. shares compounds with MEKK3 PB1 HTS. AID 1894;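 active = binding response below 72% of control, or above a set upper limit, though filed actives all read lower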
Hits are given with their value; n = inactive; x = not tested or not shown; [ ] = remark or other dose.

SMILES | Lipid droplet | MEKK3 PB1 HTS | MEKK2wt PB1 HTS | MEKK2 mut-MEK5 | MEKK2wt confirm | MEKK2mut confirm | MEKK3 confirm
COCc1nnc(NC(=O)CCc2ccccc2)s1 | n | 2.0[inhibitor] | 2.0[inhibitor] | n | n | n | n
Cc1cc(C)n2nc(/C(C#N)=C/c3ccccn3)c(C#N)c2n1 | x | n | n | n | x | x | x
CCOC(=O)C1(Cc2cccc(F)c2)CCN(Cc2nc(CC)[nH]c2C)CC1 | n | 71.0[inhibitor] | x | n | n | n | n
COc1ccc(NS(=O)(=O)c2ccc(NC(=O)c3ccc(N(C)S(C)(=O)=O)cc3)cc2)c(OC)c1 | n | n | n | n | x | x | x
CCCN1CCC(=O)N(CCSc2ccccc2)CC1 | n | n | n | n | x | x | x
Cc1ccc(CNC(=O)C(=O)NCCC2=CCCCC2)cc1 | n | 72.0[inhibitor] | n | n | n | n | n
CN(Cc1ccno1)C(=O)CC1C(=O)NCCN1CC(c1ccccc1)c1ccccc1 (stereo not drawn) | n | n | n | n | x | x | x
Cc1occc1-c1nnc(SCC(=O)c2ccc(F)cc2)o1 | n | 48.0[inhibitor] | n | n | n | n | n
Cc1nc2ccccc2n1S(=O)(=O)N(C)C | x | 141.0 | n | n | n | n | n
O=C(NC1CCCCC1)C(c1ccc(Cl)cc1)N1CCC2(CC1)OCCO2 (stereo not drawn) | x | 2.0[inhibitor] | 2.0[inhibitor] | n | n | n | n
Cc1ccc(N=Nc2cc(C)ccc2O)c(C)c1 | n | 5.0[inhibitor] | 8.0[inhibitor] | n | n | n | n
CCCCCCCCCCCCCCCC(O)C(N)CO (stereo not drawn) | n | n | 220 | 38 | n | n | n
COc1ccc2c3c([nH]c2c1)C(C)N(C(C)=O)CC3 (stereo not drawn) | n | n | n | n | x | x | x
COc1ccc2[nH]c3c(C)c4ccncc4c(C)c3c2c1 | n | n | 177.0 | 53.0 | 243.0 | 88.0 | n
Cc1cccc2c(=O)c(C(=O)NCCCN3CCOCC3)c[nH]c12 | n | 71[inhibitor] | n | n | n | n | n
COc1cc2c3nnc(-c4ccccc4)c-3cn(Cc3ccc(F)cc3)c2cc1OC | n | n | 166 | n | n | n | n
COc1ccc(Nc2nc(N)nc(CSCCO)n2)cc1 | n | n | 135.0 | n | n | n | n
O=C(CCS(=O)(=O)c1cccs1)N1CCN(c2ccc(F)cc2)CC1 | x | 122.0 | n | n | n | n | 71.0
Cc1cc(Nc2cccc(C(F)(F)F)c2)n2nc(C)nc2n1 | n | 1.0[inhibitor] | 0.0[inhibitor] | n | n | n | n
Cn1ncc([N+](=O)[O-])c1C(=O)Nc1ccc(-c2ccccc2)cc1 | n | n | n | n | x | x | x
O=C(COC(=O)c1cc(S(=O)(=O)NCc2ccccc2)ccc1O)c1cc2ccccc2o1 | n | n | n | n | x | x | x
CCN1CCN(Cc2ccc(NC(=O)c3cc(NC(=O)c4ccno4)cc(OC)c3)cc2C(F)(F)F)CC1 | n | n | n | n | x | x | x
CCOC(=O)N1CCN=C1SCc1ccc(Cl)c(Cl)c1 | n | n | n | n | x | x | x
CCc1nnc(NC(=O)/C=C/c2ccco2)s1 | n | 131.0 | n | n | n | n | n
CCC(=O)N1CCc2cc(S(=O)(=O)NC(Cc3ccccc3)C(=O)O)ccc21 (stereo not drawn) | n | n | n | n | x | x | x
COc1ccc(NC(=O)CSc2nnc(Cn3cnc4ccccc43)n2C)cc1 | n | n | n | n | x | x | x
CN(C)c1ccc(NC(=O)CN2CCC(O)(c3ccccc3)CC2)cc1 | n | 1.0[inhibitor] | x | n | n | n | 69.0
COc1cc(OC)c2c(-c3ccccc3)cc(=O)oc2c1C(CC(=O)N1CCN(c2ccccc2)CC1)c1ccc(N(C)C)cc1 (stereo not drawn) | n | n | n | n | x | x | x
COc1cc(/C=N/NC(=O)C(=O)NCC2CCCO2)ccc1O (stereo not drawn) | n | 162 | n | n | n | n | n
OC1CCCN(Cc2ccc3ccc4cccc5ccc2c3c45)C1 (stereo not drawn) | x | n | 140.0 | n | n | n | n
